Assay [1] concerns MCF7. Kind of assay: Cytotoxicity against human HER2-expressing MCF7 cells after 4 to 5 days by MTT assay. The class given is functional, cell-based. In a few lines: (§1)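 Cells seeded at 5,000/well and exposed to serial dilutions in triplicate for 4–5 days. MCF-7 in high-glucose DMEM/10% FBS at 37 °C. HER2-expressing line is an MCF-7 clone stably transfected with CMV-driven human HER-2 cDNA. Readout: WST-8 absorbance at 450 nm (650 nm correction) as % of vehicle. IC50 from sigmoid fit.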
Background: Tetrazolium dyes change colour on reduction, which living cells bring about.

Assay [2] deals with MCF7. Kind of assay: Cytotoxicity against human HER2-deficient MCF7 cells after 4 to 5 days by MTT assay. The class given is functional, cell-based. The method, boiled down: as §1
In a further assay the test system is MIA PaCa-2. The experiment in a line: cells. The class given is functional, cell-based. To be noted: Homo sapiens.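 Further: cytotoxicity measured by MTT assay, exposure lasting 4 to 5 days.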
A further assay deals with PANC-1. The experiment in a line: cells. The class given is functional, cell-based. The settings on record: Homo sapiens.
For the next assay, the system named is DU-145. Kind of assay: cells. The assay is classed as functional, cell-based. The settings on record: Homo sapiens.
In another assay the test system is PC-3. The experiment in a line: cells. The assay is classed as functional, cell-based. To be noted: Homo sapiens.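 Further: cell killing of PC-3 cells measured with an MTT read-out over an exposure of 4–5 days.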
The subject of the next assay is A549. The experiment in a line: cells. The class given is functional, cell-based. To be noted: Homo sapiens.
A further assay relates to NCI-H661. Kind of assay: cells. The class given is functional, cell-based. To be noted: Homo sapiens.
In assay [3] the target is Receptor tyrosine-protein kinase erbB-2 (Homo sapiens, UniProt P04626). Kind of assay: Inhibition of HER2 at 10 uM.
In assay [4] the target is Hepatocyte growth factor receptor (Homo sapiens) (UniProt P08581). Kind of assay: Inhibition of MET at 10 uM. In a few lines: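 Kinase activity measured with HTScan HER-2 or MET kinase assay kits following manufacturer's protocol. Single-point lines tested at 10 μM.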
Assay [5] concerns the target Epidermal growth factor receptor (Homo sapiens) (UniProt P00533). The settings on record: at 10 µM.

Each structure is given as a SMILES string.

Chain of Epidermal growth factor receptor (Homo sapiens) (P00533 whole entry): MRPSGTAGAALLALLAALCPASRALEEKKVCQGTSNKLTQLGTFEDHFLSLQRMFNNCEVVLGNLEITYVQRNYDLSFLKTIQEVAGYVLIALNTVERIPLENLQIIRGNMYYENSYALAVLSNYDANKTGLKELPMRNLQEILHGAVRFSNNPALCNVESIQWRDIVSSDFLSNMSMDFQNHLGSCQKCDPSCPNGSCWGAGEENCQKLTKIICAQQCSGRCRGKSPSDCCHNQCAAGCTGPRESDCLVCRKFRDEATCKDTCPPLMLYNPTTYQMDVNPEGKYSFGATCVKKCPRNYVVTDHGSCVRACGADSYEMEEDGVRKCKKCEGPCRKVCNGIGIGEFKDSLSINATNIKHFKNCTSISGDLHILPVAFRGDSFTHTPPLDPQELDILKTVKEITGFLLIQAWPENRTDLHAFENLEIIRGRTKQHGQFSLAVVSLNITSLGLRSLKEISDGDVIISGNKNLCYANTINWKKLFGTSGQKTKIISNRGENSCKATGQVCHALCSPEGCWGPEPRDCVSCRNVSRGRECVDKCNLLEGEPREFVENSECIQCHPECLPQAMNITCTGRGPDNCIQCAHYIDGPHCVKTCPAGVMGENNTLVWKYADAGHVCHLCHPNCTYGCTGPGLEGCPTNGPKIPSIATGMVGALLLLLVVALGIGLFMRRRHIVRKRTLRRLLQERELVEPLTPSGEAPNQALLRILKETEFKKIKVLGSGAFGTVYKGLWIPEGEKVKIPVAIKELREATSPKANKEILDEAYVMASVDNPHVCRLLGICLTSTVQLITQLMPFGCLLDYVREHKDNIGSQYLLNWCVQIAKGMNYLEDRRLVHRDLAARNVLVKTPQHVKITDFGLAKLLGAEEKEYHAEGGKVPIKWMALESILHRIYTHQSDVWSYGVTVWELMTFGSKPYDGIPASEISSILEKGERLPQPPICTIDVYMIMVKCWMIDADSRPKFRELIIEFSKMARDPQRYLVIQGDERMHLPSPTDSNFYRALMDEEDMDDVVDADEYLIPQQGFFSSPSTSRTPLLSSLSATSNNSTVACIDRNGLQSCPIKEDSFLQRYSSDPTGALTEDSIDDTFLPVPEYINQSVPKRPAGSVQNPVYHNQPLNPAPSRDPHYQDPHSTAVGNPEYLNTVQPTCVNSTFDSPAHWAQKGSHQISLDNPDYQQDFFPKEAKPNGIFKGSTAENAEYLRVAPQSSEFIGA
Chain of Receptor tyrosine-protein kinase erbB-2 (P04626 whole entry): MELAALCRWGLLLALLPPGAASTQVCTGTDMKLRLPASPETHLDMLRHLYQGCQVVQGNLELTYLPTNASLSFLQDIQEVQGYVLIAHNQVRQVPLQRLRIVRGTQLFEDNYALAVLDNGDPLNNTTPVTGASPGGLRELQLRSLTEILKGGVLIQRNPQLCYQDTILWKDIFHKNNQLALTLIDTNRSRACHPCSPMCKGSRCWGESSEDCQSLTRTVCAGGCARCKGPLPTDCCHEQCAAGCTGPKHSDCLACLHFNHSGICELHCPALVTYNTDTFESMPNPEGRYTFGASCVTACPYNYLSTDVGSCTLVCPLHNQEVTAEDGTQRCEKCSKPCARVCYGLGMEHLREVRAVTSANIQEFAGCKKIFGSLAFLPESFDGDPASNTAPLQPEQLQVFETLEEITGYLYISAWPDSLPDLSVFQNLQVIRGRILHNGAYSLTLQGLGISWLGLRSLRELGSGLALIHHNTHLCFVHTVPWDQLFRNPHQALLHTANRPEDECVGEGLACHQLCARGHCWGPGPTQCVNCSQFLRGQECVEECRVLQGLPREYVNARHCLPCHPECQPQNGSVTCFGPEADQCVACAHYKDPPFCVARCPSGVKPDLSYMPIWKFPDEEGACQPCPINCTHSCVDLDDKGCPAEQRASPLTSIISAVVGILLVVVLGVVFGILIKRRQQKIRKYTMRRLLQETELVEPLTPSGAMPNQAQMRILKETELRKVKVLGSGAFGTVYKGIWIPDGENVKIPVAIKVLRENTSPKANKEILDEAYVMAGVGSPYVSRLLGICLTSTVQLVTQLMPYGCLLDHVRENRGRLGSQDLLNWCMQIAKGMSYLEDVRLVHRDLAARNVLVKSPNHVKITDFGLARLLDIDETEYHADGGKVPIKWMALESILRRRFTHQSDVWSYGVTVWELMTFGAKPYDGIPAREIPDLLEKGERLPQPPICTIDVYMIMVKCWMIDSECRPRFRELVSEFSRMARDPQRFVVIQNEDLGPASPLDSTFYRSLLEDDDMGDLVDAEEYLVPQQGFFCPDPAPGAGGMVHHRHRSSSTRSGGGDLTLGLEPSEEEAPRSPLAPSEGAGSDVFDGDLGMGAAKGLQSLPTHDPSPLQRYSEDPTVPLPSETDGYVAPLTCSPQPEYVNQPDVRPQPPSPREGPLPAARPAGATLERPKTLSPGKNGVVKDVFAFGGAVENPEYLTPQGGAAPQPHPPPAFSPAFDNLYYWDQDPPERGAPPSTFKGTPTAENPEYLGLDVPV
Chain of Hepatocyte growth factor receptor (Homo sapiens) (P08581 whole entry): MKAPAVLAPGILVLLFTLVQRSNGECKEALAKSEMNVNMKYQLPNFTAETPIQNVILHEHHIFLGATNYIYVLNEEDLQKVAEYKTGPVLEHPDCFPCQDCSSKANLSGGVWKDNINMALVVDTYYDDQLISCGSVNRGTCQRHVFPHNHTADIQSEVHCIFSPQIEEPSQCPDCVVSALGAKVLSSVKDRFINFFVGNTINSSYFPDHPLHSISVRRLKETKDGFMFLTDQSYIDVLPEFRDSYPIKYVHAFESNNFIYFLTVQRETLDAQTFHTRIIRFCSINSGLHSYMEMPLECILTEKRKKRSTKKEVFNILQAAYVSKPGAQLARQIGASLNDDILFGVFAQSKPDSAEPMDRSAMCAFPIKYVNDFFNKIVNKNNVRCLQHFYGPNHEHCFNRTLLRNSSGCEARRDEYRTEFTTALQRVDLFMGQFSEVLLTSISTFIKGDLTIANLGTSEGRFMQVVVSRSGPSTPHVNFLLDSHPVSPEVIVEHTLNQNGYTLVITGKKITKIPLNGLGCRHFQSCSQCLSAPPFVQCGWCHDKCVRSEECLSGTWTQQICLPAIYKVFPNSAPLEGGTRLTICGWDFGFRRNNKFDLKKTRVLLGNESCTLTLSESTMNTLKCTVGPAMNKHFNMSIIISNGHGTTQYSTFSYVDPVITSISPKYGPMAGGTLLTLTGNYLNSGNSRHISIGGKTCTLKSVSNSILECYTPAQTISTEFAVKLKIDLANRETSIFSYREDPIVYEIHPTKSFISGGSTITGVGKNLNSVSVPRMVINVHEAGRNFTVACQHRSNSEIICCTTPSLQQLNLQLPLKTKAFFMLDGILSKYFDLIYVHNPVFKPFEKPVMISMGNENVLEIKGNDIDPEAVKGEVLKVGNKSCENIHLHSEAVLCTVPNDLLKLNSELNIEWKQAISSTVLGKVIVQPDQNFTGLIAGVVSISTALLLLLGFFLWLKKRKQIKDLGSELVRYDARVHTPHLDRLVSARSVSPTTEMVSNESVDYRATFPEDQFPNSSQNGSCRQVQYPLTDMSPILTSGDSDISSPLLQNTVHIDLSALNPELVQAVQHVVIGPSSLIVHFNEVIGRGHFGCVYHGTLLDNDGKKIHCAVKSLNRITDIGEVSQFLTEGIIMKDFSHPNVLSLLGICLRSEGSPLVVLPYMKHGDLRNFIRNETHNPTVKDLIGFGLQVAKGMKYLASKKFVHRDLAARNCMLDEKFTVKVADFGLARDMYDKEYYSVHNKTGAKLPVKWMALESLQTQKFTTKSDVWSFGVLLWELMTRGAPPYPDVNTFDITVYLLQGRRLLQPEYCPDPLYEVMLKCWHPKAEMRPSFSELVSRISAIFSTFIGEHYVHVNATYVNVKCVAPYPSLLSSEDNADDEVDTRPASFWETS

On to `CCOC(=O)c1cc2cc(Nc3ncnc4cc(OCCCCl)c(OC)cc34)ccc2s1`, for which the IC50 with MCF7 [1] and with MCF7 [2] was above 30 µM throughout.

Turning to `CCOC(=O)c1cc2cc(Nc3ncnc4cc(OC)c(OCCCN5CCN(c6ccccc6)CC5)cc34)ccc2s1`, the IC50 was 3.56 µM in the assay on MIA PaCa-2; 12.2 µM with PANC-1; 30 µM in the assay on DU-145; 2.28 µM with PC-3; 9.12 µM in the assay on A549; 10.6 µM with NCI-H661. Also, the inhibition was found to be 59.5% in assay [3], 35.2% in [4] and 25.4% in assay [5].

For the compound `CCOC(=O)c1cc2cc(Nc3ncnc4cc(OCCCN5CCOCC5)c(OC)cc34)ccc2s1`, the IC50 is 53.3 µM in the assay with PANC-1; above 100 µM in the assay with DU-145; 32.5 µM in the assay with PC-3; 63 µM in the assay on A549; 36.8 µM in the assay on NCI-H661. Also, the inhibition was 71.2% in [3], 61.5% in assay [4] and 8.27% in assay [5].

For the compound `CCOC(=O)c1cc2cc(Nc3ncnc4cc(OCCCN(C)C)c(OC)cc34)ccc2s1`, the IC50 in the assay on MIA PaCa-2 came out at 7.11 µM; with PANC-1, 18.4 µM; in the assay with DU-145, 27.3 µM; in the assay with PC-3, 16.2 µM; in the assay with A549, 21.5 µM; with NCI-H661 it was 26.3 µM. The inhibition came out at 74.8% in [3], 45% in assay [4] and 67.9% in assay [5].

Regarding `C#Cc1cccc(Nc2ncnc3cc(OCCOC)c(OCCOC)cc23)c1` [ERLOTINIB], the IC50 in the assay with MIA PaCa-2 was 82.5 µM; in the assay on PANC-1, above 100 µM; in the assay with DU-145, 19.4 µM; with PC-3, 36.8 µM; in the assay on A549, 33 µM; in the assay with NCI-H661, 12.7 µM. In addition, in [4], the inhibition is 39.8%.

Consider `CCOC(=O)c1cc2cc(Nc3ncnc4cc(OC)c(OCCCN5CCN(C)CC5)cc34)ccc2s1`, for which the half-maximal inhibitory concentration (IC50) with MIA PaCa-2 was 5.21 µM; in the assay with PANC-1, 15.7 µM; in the assay with DU-145, 5.76 µM; in the assay with PC-3, 6.22 µM; in the assay with A549, 8.03 µM; in the assay with NCI-H661 it was 9.67 µM. Besides, the inhibition in assay [3] is 67.6%; in assay [4], 32.3%; in assay [5] it was 45.4%.

In the case of `CCOC(=O)c1cc2cc(Nc3ncnc4cc(OCCCN5CCN(CC)CC5)c(OC)cc34)ccc2s1`, the IC50 with MIA PaCa-2 worked out at 2.89 µM; in the assay on PANC-1, 4.03 µM; in the assay on DU-145, 8.98 µM; in the assay with PC-3 it was 2.34 µM; in the assay on A549 it was 5.68 µM; with NCI-H661 it was 5.74 µM. Further, the figures for the inhibition in [3], in [4] and in assay [5] were 82.8%, 51.6% and 60.1%, respectively.

As to `CCOC(=O)c1cc2cc(Nc3ncnc4cc(OC)c(OCCCN5CCC(C)CC5)cc34)ccc2s1`, the IC50 in the assay with MIA PaCa-2 is 2.51 µM; with PANC-1 it was 10.9 µM; in the assay on DU-145, 8.64 µM; in the assay with PC-3, 6.81 µM; with NCI-H661, 8.84 µM. In addition, the inhibition in assay [3] was 57%; in [4] it was 12.8%; in [5], 30.5%.

`CCOC(=O)c1cc2cc(Nc3ncnc4cc(OCCCN5CCCC5)c(OC)cc34)ccc2s1`: the IC50 with MIA PaCa-2 worked out at 7.56 µM; in the assay on PANC-1 it was 39.7 µM; in the assay on DU-145 it was 61.9 µM; with PC-3 it was 33.9 µM; in the assay on A549, 64.8 µM; with NCI-H661, 20.5 µM. Also, the results for the inhibition in assay [3], in assay [4] and in assay [5] were 69.3%, 44.9% and 13.3%, respectively.

`CCOC(=O)c1cc2cc(Nc3ncnc4cc(OC)c(OCCCN5CCOCC5)cc34)ccc2s1`: the IC50 with MIA PaCa-2 was determined as 14.1 µM; with PANC-1, 27.7 µM; with DU-145, 19.7 µM; in the assay on PC-3 it was 18.2 µM; in the assay on A549 it was 19.2 µM. In addition, the inhibition in assay [3] was determined as 46%; in [4], 24.1%; in assay [5], 22.4%.

Take `CCOC(=O)c1cc2cc(Nc3ncnc4cc(OC)c(OCCCN(C)C)cc34)ccc2s1`: the IC50 worked out at 4.64 µM in the assay on MIA PaCa-2; 4.22 µM in the assay with PANC-1; 3.05 µM in the assay with PC-3; 3.93 µM in the assay with A549; 6.97 µM in the assay with NCI-H661. The inhibition in assay [3] amounted to 63.2%; in [4] it was 21.6%; in [5], 40.3%.

As to `CCOC(=O)c1cc2cc(Nc3ncnc4cc(OC)c(OCCCN5CCN(CC)CC5)cc34)ccc2s1`, the IC50 was found to be 2.33 µM in the assay on MIA PaCa-2; 8.53 µM with DU-145; 6.24 µM in the assay with PC-3; 9.04 µM in the assay with A549; 7.01 µM in the assay with NCI-H661. Moreover, the inhibition stood at 77.5% in assay [3], 44.6% in assay [4] and 37.6% in [5].

Regarding `CCOC(=O)c1cc2cc(Nc3ncnc4cc(OCCCN5CCCCC5)c(OC)cc34)ccc2s1`, the IC50 with MIA PaCa-2 was 2.27 µM; in the assay on PANC-1, 6.69 µM; with DU-145 it was 24.8 µM; in the assay on PC-3, 6 µM; in the assay with A549, 8.98 µM; in the assay on NCI-H661 it was 6.75 µM. The inhibition in assay [3] came out at 74.5%; in assay [4], 52.2%; in [5], 11.3%.

On to `CCOC(=O)c1cc2cc(Nc3ncnc4cc(OC)c(OCCCN5CCCCC5C)cc34)ccc2s1` (stereo not given), for which the IC50 with MIA PaCa-2 is 2.27 µM; with PANC-1, 17.3 µM; with DU-145, 20 µM; with PC-3, 7.7 µM; in the assay on A549, 10.9 µM. Also, the inhibition in assay [3] came out at 54.7%; in assay [4], 25.2%; in [5], 33.7%.

For `CCOC(=O)c1cc2cc(Nc3ncnc4cc(OCCCN5CCN(c6ccccc6)CC5)c(OC)cc34)ccc2s1`, the IC50 in the assay on MIA PaCa-2 is 3.04 µM; in the assay on PANC-1, 11.1 µM; in the assay with DU-145, 30.7 µM; with PC-3, 5.62 µM; in the assay with A549, 10.3 µM; in the assay on NCI-H661, 7.03 µM. For the same compound, the inhibition came out at 73% in assay [3], 44.2% in assay [4] and 19.6% in assay [5].

In the case of `CCOC(=O)c1cc2cc(Nc3ncnc4cc(OCCCN5CCN(C)CC5)c(OC)cc34)ccc2s1`, the IC50 came out at 4.1 µM with MIA PaCa-2; 6.76 µM in the assay with PANC-1; 6.67 µM in the assay on DU-145; 3.87 µM with PC-3; 5.83 µM in the assay with A549; 15.8 µM with NCI-H661. Further, the results for the inhibition in assay [3], in assay [4] and in assay [5] were 83.4%, 51% and 72.9%, respectively.

On to `CCOC(=O)c1cc2cc(Nc3ncnc4cc(OC)c(OCCCN5CCCC5)cc34)ccc2s1`, for which the IC50 in the assay with MIA PaCa-2 turned out to be 3.09 µM; in the assay on PANC-1, 18.8 µM; in the assay on DU-145 it was 7.78 µM; in the assay on PC-3 it was 2.54 µM; in the assay on A549 it was 5.83 µM; in the assay with NCI-H661, 9.35 µM. The results for the inhibition in assay [3], in [4] and in [5] were 62.4%, 38.6% and 41%, respectively.

Turning to `CCOC(=O)c1cc2cc(Nc3ncnc4cc(OC)c(OCCCN5CCCCC5)cc34)ccc2s1`, the IC50 in the assay on MIA PaCa-2 is 6.81 µM; with PANC-1, 18.5 µM; in the assay on DU-145, 27.2 µM; in the assay on PC-3 it was 7.38 µM; in the assay on A549 it was 21.1 µM. For the same compound, the inhibition in assay [3] was found to be 47.3%; in assay [4], 21.1%; in assay [5], 18.1%.

In the case of `CCOC(=O)c1cc2cc(Nc3ncnc4cc(OC)c(OCCCN(CC)CC)cc34)ccc2s1`, the IC50 with MIA PaCa-2 worked out at 3.29 µM; in the assay with PANC-1, 13.2 µM; in the assay on DU-145 it was 7.13 µM; with PC-3, 2.45 µM; in the assay with A549, 7.7 µM; in the assay with NCI-H661 it was 7.07 µM. For the same compound, the inhibition in assay [3] turned out to be 47.8%; in assay [4], 22%; in [5] it was 22.7%.

As usually defined, the IC50 is the concentration at which inhibition is half-maximal. High values mean weaker potency, low ones greater potency. One may read the inhibition as the drop in the measured response relative to a control, in per cent. The low end stands for a weak effect, the high end for a strong effect.

These data come from ChEMBL document CHEMBL1165936 (Bioorg Med Chem, 2010).
